Data set [1] concerns the target Sigma intracellular receptor 2 (Homo sapiens, UniProt Q5BJF2). The experiment in a line: Displacement of [3H]-DTG from sigma 2 receptor (unknown origin) measured after 90 mins by microbeta counting analysis. In general terms: Displacement assays read how much labelled ligand stays bound in the presence of the test substance.
The target in data set [2] is T1, Adenosine receptor A3 (Homo sapiens) (UniProt P0DMS8).
T1 sequence (whole entry): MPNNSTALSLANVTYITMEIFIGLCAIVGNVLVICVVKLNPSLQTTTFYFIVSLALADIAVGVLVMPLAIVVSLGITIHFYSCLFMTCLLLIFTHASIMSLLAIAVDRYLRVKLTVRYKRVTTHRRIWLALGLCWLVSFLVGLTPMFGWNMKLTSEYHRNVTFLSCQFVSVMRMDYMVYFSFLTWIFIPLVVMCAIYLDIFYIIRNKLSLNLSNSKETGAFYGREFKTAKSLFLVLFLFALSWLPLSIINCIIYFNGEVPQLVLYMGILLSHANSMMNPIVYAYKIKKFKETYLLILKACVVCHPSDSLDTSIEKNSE
The experiment in a line: Partial agonist activity at recombinant human A3AR expressed in HEK293 cells assessed as inhibition of forskolin-stimulated cAMP accumulation by measuring residual cAMP level measured after 30 mins in presence of A2BAR blocker PSB-603 by Glo-sensor assay relative to control. It counts as functional, cell-based.

Data set [3] can be described thus: in vivo. As to conditions: Wistar, rat, po, 10 mg/kg.
Data set [4] has as its target T2, Adenosine receptor A1 (Homo sapiens) (UniProt P30542).
T2 sequence (whole entry): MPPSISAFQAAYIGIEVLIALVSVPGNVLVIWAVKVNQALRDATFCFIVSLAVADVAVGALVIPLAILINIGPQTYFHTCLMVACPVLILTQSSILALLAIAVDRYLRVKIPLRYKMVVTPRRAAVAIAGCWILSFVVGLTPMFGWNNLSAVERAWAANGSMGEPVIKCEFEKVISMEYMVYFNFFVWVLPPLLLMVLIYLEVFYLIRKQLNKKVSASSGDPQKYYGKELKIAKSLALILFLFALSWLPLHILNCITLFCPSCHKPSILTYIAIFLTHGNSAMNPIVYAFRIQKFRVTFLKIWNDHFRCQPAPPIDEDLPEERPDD
The experiment in a line: Displacement of [3H]R-PIA from recombinant human A1AR expressed in HEK293 cell membranes at 10 uM measured after 60 mins by liquid scintillation counting method relative to control.

In another data set the target is Cytochrome P450 3A4 (Homo sapiens, UniProt P08684). The experiment in a line: Inhibition of CYP3A4 (unknown origin) using midazolam as substrate.
Sequence of Cytochrome P450 3A4 (P08684 whole entry): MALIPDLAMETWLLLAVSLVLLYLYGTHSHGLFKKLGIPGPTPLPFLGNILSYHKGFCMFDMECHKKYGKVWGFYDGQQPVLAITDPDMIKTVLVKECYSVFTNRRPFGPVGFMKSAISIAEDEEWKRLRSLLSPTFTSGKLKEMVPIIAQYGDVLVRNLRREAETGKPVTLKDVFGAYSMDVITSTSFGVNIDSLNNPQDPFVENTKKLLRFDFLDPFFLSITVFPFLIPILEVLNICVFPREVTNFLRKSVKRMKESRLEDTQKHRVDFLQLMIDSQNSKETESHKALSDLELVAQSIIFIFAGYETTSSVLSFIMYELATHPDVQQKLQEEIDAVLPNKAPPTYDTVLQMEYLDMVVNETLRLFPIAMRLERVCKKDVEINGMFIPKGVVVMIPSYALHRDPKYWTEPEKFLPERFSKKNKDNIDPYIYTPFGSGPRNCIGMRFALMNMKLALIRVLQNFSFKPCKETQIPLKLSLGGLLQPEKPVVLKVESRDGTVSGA
The target of another data set is Cytochrome P450 2C19 (Homo sapiens, UniProt P33261). The experiment in a line: Inhibition of CYP2C19 (unknown origin).
Sequence of Cytochrome P450 2C19 (P33261 whole entry): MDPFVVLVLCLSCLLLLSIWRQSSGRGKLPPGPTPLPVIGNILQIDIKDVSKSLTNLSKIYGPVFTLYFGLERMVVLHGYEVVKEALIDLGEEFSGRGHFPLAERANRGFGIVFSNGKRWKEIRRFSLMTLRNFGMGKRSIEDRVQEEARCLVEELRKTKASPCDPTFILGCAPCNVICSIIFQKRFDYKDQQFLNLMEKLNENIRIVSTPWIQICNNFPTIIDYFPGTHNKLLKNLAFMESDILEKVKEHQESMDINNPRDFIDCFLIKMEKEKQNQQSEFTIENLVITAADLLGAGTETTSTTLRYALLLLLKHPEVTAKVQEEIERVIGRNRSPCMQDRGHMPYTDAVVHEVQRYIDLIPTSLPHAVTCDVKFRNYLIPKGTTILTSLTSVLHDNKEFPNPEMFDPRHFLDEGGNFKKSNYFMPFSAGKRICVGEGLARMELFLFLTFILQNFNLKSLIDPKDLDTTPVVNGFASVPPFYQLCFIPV
A further data set has as its target Cytochrome P450 2C9 (Homo sapiens, UniProt P11712). The experiment in a line: Inhibition of CYP2C9 (unknown origin) using tolbutamide as substrate.
In data set [5] the target is T3, Adenosine receptor A3 (Mus musculus) (UniProt Q61618).
T3 sequence (whole entry): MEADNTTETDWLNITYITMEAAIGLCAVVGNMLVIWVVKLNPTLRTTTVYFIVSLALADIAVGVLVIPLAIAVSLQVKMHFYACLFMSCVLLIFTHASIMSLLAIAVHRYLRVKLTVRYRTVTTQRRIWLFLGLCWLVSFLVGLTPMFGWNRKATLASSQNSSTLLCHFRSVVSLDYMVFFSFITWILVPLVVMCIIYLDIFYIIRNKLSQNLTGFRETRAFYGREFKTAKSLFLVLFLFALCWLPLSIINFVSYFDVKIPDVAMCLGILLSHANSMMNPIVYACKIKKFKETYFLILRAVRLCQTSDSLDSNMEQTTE
The experiment in a line: Partial agonist activity at recombinant mouse A3AR expressed in HEK293 cell membranes assessed as stimulation of [35S]GTPgammaS binding measured after 2 hrs in presence of A2BAR blocker PSB-603 by liquid scintillation counting analysis relative to adenosine-5'-Nethyluronamide. It counts as functional.

For another data set, the target named is T4, Cytochrome P450 1A2 (Homo sapiens, UniProt P05177).
T4 sequence (P05177 whole entry): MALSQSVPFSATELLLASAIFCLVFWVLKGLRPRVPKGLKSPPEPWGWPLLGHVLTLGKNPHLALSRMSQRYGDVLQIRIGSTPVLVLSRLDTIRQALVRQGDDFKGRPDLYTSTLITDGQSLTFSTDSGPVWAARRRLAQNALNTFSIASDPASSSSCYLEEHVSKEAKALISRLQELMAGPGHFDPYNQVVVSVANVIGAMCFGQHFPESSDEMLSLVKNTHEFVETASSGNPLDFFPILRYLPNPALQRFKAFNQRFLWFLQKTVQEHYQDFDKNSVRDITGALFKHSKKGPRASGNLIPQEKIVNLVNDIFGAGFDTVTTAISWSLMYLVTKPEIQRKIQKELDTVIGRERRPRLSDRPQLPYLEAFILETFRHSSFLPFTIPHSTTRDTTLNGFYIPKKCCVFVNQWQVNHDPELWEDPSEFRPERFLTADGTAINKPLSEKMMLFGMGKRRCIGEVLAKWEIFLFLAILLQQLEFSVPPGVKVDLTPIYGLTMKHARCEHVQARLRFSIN
The experiment in a line: Inhibition of CYP1A2 (unknown origin).

The target of a further data set is Cytochrome P450 2D6 (Homo sapiens, UniProt P10635). The experiment in a line: Inhibition of CYP2D6 (unknown origin) using dextromethorphan as substrate.
Sequence of Cytochrome P450 2D6 (P10635 whole entry): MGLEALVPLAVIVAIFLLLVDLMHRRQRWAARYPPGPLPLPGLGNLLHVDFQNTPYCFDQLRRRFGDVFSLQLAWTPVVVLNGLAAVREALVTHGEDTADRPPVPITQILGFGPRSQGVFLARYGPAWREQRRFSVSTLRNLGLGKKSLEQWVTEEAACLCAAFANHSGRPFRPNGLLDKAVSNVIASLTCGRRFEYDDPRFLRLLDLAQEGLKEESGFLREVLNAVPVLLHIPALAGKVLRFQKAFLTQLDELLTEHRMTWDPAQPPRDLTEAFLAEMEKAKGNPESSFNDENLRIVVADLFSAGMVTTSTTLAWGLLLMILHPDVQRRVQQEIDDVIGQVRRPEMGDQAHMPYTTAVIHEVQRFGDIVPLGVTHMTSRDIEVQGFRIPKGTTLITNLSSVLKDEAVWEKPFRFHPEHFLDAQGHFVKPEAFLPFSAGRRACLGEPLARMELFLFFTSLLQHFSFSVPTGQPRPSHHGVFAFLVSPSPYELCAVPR
In data set [6] the test system is Mus musculus. The experiment in a line: Induction of hypothermia in A3AR knock out C57BL/6J mouse at 10 mg/kg, ip measured up to 2 hrs by telemetric method. It counts as functional, organism-based. In short, it runs like this:
(§1)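 Male C57BL/6J wild-type mice, plus A3AR-knockout (ADORA3−/−) mice at 10 mg/kg, given test agent or vehicle i.p. Core body temperature (Tb) was followed over time. N=4 to 12 per group. Groups were compared by two-tailed t-test, paired or unpaired as appropriate.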

A short description of data set [7]: in vivo. The settings on record: Wistar, rat, po, 3 mg/kg.
The subject of data set [8] is Mus musculus. The experiment in a line: In vivo agonist activity at A3AR in C57BL/6J mouse assessed as reduction in core body temperature at 3 mg/kg, ip measured up to 2 hrs by telemetric method. It counts as functional, organism-based. In short, it runs like this: as §1
In data set [9] the target is T5, Adenosine receptor A1 (Mus musculus, UniProt Q60612).
T5 sequence (Q60612 whole entry): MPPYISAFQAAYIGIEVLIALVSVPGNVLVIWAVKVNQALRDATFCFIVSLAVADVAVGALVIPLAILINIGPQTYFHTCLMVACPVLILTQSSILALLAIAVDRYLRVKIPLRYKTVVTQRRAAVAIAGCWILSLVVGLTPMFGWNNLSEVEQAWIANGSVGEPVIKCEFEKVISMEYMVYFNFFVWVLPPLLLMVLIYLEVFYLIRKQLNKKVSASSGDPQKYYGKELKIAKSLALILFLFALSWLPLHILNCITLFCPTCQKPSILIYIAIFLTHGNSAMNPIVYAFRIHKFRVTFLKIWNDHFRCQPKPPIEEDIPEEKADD
The experiment in a line: Displacement of [3H]R-PIA from recombinant mouse A1AR expressed in HEK293 cell membranes measured after 60 mins by liquid scintillation counting method.

Data set [10] can be described thus: Half life in Wistar rat at 10 mg/kg, po. It counts as ADME, organism-based. The settings on record: in vivo.
Data set [11] relates to Mus musculus. The experiment in a line: In vivo antagonist activity at A3AR in C57BL/6J mouse assessed as inhibition of MRS5698-induced hypothermia at 3 to 10 mg/kg, ip pretreated for 15 mins followed by MRS5698 addition and measured up to 2 hrs by telemetric method. It counts as functional, organism-based.
A short description of data set [12]: Half life in Wistar rat at 3 mg/kg, po. It counts as ADME, organism-based. As to conditions: in vivo.
Data set [13] has as its target T1, Adenosine receptor A3 (Homo sapiens). The experiment in a line: Partial agonist activity at recombinant human A3AR expressed in HEK293 cells assessed as inhibition of forskolin-stimulated cAMP accumulation at 10 uM measured after 30 mins in presence of A2BAR blocker PSB-603 by Glo-sensor assay relative to Cl-IB-MECA. It counts as functional, cell-based. (cAMP levels reflect the balance of adenylyl cyclase and phosphodiesterase activity.)

The target of data set [14] is T6, Adenosine receptor A2a (Homo sapiens, UniProt P29274). The experiment in a line: Displacement of [3H]CGS21680 from recombinant human A2AAR expressed in HEK293 cell membranes at 10 uM measured after 60 mins by liquid scintillation counting method relative to control.
T6 sequence (P29274 whole entry): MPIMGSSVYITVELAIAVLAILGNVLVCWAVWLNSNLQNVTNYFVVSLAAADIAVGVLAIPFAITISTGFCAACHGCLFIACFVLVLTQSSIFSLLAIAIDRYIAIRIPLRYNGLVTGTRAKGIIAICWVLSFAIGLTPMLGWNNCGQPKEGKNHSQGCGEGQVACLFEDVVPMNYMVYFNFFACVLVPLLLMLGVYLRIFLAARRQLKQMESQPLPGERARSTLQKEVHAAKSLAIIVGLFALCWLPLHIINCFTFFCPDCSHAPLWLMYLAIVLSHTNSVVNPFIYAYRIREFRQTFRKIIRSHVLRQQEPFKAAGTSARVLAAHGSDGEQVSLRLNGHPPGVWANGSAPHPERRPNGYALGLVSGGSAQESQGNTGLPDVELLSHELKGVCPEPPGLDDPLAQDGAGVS
The target in the next data set is Translocator protein (Homo sapiens, UniProt P30536). The experiment in a line: Inhibition of TSPO (unknown origin).
Sequence of Translocator protein (P30536 whole entry): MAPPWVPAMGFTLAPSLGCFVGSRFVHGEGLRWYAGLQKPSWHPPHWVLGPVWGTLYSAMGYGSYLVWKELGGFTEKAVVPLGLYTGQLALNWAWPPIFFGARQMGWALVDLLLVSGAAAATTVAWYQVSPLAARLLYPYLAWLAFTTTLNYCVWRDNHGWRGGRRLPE
The target in data set [15] is Sigma non-opioid intracellular receptor 1 (Homo sapiens, UniProt Q99720). The experiment in a line: Displacement of [3H]-Pentazocine from sigma 1 receptor (unknown origin) measured after 90 mins by microbeta counting analysis.
Sequence of Sigma non-opioid intracellular receptor 1 (Q99720 whole entry): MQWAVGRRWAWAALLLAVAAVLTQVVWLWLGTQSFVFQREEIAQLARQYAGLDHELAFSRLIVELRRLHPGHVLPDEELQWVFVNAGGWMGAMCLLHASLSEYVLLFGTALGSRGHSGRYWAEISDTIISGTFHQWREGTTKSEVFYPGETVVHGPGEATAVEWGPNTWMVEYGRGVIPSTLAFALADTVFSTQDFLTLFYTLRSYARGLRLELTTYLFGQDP
Data set [16] deals with Mus musculus. The experiment in a line: In vivo agonist activity at A3AR in C57BL/6J mouse assessed as reduction in core body temperature at 10 mg/kg, ip measured up to 2 hrs by telemetric method. It counts as functional, organism-based. A digest of the protocol: as §1
Data set [17] deals with T7, Adenosine receptor A3 (Homo sapiens, UniProt P0DMS8).
T7 sequence (P0DMS8 whole entry): T1 sequence (whole entry)
The experiment in a line: biochemical.

Data set [18] concerns the target T6, Adenosine receptor A2a. The experiment in a line: Displacement of [3H]CGS21680 from recombinant human A2AAR expressed in HEK293 cell membranes measured after 60 mins by liquid scintillation counting method.
Data set [19] addresses T8, Adenosine receptor A1 (Homo sapiens, UniProt P30542).
T8 sequence (P30542 whole entry): T2 sequence (whole entry)
The experiment in a line: Displacement of [3H]R-PIA from recombinant human A1AR expressed in HEK293 cell membranes measured after 60 mins by liquid scintillation counting method.

Data set [20] deals with T9, Adenosine receptor A3 (Mus musculus, UniProt Q61618).
T9 sequence (Q61618 whole entry): T3 sequence (whole entry)
The experiment in a line: biochemical.

Activity calls are given as the source filed them. The calls are words filed in the database; no cut-off is given here.

Sequence of Sigma intracellular receptor 2 (Q5BJF2 whole entry): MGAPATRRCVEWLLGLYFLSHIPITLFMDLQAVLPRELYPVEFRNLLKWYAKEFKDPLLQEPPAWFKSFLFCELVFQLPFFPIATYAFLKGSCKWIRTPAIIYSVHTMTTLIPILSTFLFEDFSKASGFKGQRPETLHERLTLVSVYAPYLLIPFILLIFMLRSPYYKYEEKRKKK
Sequence of Cytochrome P450 2C9 (P11712 whole entry): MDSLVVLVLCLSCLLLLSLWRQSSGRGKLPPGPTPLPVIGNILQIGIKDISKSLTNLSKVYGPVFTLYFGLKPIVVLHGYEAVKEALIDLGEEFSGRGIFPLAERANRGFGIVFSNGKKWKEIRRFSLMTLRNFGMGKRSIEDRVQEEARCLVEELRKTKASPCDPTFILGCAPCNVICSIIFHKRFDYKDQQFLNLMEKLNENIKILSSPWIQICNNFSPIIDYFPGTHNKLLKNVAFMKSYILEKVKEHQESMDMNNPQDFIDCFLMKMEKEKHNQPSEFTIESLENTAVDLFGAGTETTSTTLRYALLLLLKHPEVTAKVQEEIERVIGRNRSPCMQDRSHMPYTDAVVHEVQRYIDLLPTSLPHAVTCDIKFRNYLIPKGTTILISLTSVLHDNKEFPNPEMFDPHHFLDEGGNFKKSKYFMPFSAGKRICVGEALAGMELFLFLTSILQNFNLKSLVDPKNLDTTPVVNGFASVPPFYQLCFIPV

With `COc1cc(CCNc2nc(C#Cc3ccccc3)nc3c2ncn3[C@H]2[C@H](O)[C@H](O)[C@@H]3C[C@@H]32)ccc1O`, the Ki (as a rule, the dissociation constant of the complex between target and ligand, obtained from inhibition or displacement) turned out to be 1980 nM in [1], 590 nM at Adenosine receptor A1 [9], 2220 nM at Translocator protein and 3570 nM in [15]. Besides, the Emax (commonly the maximal effect, on the per cent scale that the assay sets) in data set [2] stood at 75.5%; in data set [5], 16%; in data set [13] it was 31%. In addition, the bioavailability (in general, the share of a dose that reaches the circulation, judged against a reference dose that is usually intravenous) in “in vivo [3]” turned out to be 3.5%; in “in vivo [7]” it was 1.5%. Besides, the inhibition (usually the relative decrease from the control value, in per cent) worked out at 33% in data set [4] and 39% on Adenosine receptor A2a [14]. For the same compound, the IC50 (usually the concentration that inhibits the measured activity by half) on Cytochrome P450 3A4 was 2230 nM; at Cytochrome P450 2C19, over 30000 nM; on Cytochrome P450 2C9, 14400 nM; against Cytochrome P450 1A2 it was 2890 nM; on Cytochrome P450 2D6, over 30000 nM. Moreover, in the data set with Mus musculus [6], the result was inactive. The result in the data set on Mus musculus [8] and with Mus musculus [16] was Active. The half-life (as a rule, the time in which the quantity being followed falls by half) in [10] was 29.4 min; in [12], 27.4 min. Moreover, the inhibition result in the data set on Mus musculus [11] was “inactive”.

On to `COc1cc(CCNc2nc(C#Cc3ccccc3F)nc3c2ncn3[C@H]2[C@H](O)[C@H](O)[C@@H]3C[C@@H]32)ccc1O`, for which the Ki on Adenosine receptor A3 [17] was 5.42 nM; at Adenosine receptor A2a [18] it was 5850 nM; at Adenosine receptor A1 [19], 186 nM; at Adenosine receptor A3 [20], 21.5 nM; at Adenosine receptor A1 [9], 620 nM.

Values taken from ChEMBL document CHEMBL4402597, “Truncated (N)-Methanocarba Nucleosides as Partial Agonists at Mouse and Human A3 Adenosine Receptors: Affinity Enhancement by N6-(2-Phenylethyl) Substitution” (J Med Chem, 2020).
